Blank lines part the entries; values can stand above or below the compound they belong to.
What was measured:
[1] = target: T1, Somatostatin receptor type 5 (Homo sapiens, UniProt P35346); assay: Binding affinity for human receptor subtype hSSTR5.
Outline: (§1)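 Radioligand competition on membranes from CHO-K1 cells expressing hSSTR1–5, in 50 mM Tris-HCl pH 7.8 with 1 mM EGTA, 5 mM MgCl2 and protease inhibitors (leupeptin, pepstatin, bacitracin, aprotinin). Compounds ran 0.01–10,000 nM as seven-point full-log titrations, in triplicate, in at least two separate experiments. Incubation was 45 min at room temperature, then filtration onto PEI-pretreated GF/C filters and scintillation counting.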

[2] = target: Somatostatin receptor; assay: Binding affinity was measured for SRIF receptor on AtT-20 mouse pituitary cells; format: cell-based; conditions: pituitary gland cell
[3] = target: Somatostatin receptor type 3 (Homo sapiens, UniProt P32745); assay: Binding affinity for human receptor subtype hSSTR3.
Chain of Somatostatin receptor type 3 (P32745 whole entry): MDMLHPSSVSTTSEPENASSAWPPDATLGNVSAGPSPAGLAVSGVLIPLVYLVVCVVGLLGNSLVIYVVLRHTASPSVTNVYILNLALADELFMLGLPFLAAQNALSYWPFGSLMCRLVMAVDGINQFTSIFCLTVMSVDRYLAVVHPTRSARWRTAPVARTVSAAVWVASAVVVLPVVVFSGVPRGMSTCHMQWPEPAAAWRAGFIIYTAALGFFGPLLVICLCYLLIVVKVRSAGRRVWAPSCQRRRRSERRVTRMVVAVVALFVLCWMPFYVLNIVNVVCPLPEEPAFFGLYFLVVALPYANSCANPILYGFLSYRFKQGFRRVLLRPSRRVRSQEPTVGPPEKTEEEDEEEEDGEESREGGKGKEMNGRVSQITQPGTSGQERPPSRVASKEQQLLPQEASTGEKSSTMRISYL
Outline: as §1, with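 “aprotinin). Tracer was [125I-Tyr11]SRIF-14 at 0.1 nM final.” for “aprotinin).”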

[4] = target: Somatostatin receptor type 2 (Homo sapiens, UniProt P30874); assay: Binding affinity for human receptor subtype hSSTR2; outline: as §1
Chain of Somatostatin receptor type 2 (P30874 whole entry): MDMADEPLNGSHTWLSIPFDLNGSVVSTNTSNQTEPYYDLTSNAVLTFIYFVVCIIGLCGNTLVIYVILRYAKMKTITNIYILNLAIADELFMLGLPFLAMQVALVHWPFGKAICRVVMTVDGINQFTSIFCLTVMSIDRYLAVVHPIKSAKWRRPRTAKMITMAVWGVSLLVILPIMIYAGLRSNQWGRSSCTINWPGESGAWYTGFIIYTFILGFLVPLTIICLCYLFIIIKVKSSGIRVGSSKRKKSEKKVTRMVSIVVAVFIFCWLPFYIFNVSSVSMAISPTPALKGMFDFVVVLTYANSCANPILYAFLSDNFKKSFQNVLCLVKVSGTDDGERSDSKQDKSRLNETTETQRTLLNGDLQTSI

[5] = target: Somatostatin receptor type 4 (Homo sapiens, UniProt P31391); assay: Binding affinity for human receptor subtype hSSTR4.
Chain of Somatostatin receptor type 4 (P31391 whole entry): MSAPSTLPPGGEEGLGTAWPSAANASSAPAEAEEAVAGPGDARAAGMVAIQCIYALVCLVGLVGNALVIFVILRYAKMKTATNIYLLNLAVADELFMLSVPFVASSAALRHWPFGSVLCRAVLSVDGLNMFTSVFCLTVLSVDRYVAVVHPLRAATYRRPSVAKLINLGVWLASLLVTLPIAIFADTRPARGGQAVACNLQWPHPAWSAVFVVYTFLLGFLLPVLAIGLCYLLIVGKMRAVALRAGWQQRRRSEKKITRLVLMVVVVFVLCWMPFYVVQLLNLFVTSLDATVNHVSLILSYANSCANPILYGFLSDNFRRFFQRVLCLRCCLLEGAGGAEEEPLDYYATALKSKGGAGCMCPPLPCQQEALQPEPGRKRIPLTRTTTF
Outline: as §1, with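 “aprotinin). Tracer was [125I-Tyr11]SRIF-14 at 0.1 nM final.” for “aprotinin).”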

[6] = target: Somatostatin receptor type 1 (Homo sapiens, UniProt P30872); assay: Binding affinity for human receptor subtype hSSTR1; outline: as §1
Chain of Somatostatin receptor type 1 (P30872 whole entry): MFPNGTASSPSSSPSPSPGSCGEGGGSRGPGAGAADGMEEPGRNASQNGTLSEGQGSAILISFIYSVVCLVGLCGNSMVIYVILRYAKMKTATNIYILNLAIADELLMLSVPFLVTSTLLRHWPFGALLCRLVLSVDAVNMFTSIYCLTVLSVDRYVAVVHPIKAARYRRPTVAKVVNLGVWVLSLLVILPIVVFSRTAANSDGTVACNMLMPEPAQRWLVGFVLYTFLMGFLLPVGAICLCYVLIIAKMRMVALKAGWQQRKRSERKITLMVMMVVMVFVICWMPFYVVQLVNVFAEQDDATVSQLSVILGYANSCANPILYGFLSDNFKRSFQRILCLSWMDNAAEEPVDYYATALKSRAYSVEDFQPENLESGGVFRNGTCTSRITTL

[7] = target: T2, Substance-P receptor (Homo sapiens, UniProt P25103); assay: Binding affinity was measured for Tachykinin receptor 1; Did not bind
T2 sequence (P25103 whole entry): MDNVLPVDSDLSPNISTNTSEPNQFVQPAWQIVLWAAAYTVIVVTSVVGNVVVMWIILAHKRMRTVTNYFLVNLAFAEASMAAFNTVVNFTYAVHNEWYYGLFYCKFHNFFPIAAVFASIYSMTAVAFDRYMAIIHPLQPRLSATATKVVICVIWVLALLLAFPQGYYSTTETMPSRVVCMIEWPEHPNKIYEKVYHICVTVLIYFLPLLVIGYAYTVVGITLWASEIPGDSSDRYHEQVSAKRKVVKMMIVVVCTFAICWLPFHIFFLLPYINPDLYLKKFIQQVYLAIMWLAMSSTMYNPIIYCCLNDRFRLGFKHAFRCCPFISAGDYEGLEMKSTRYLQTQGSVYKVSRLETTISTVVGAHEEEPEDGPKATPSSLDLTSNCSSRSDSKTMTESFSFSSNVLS

[8] = target: T2, Substance-P receptor; assay: Binding affinity was measured for Tachykinin receptor 1
[9] = target: T1, Somatostatin receptor type 5; assay: Binding affinity for human receptor subtype hSSTR5.; Did not bind
Outline: as §1, with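 “aprotinin). Tracer was [125I-Tyr11]SRIF-14 at 0.1 nM final.” for “aprotinin).”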

T1 sequence (P35346 whole entry): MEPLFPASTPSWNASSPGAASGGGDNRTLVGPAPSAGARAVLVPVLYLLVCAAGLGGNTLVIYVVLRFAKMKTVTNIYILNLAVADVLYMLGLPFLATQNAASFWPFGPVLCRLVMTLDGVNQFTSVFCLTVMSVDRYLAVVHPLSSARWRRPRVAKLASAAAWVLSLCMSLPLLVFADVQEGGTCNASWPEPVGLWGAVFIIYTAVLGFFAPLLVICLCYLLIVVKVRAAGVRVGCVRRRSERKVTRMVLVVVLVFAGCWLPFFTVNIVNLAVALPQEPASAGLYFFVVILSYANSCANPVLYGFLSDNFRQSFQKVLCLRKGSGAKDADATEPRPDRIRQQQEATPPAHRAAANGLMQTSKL

Ki [1]: 1300 nM | IC50 [2]: 13000 nM | Ki [3]: 600 nM | Ki [4]: 600 nM | Ki [5]: 500 nM | Ki [6]: 2100 nM
Structure (SMILES): NCCCCCNC[C@H]1O[C@@H](OCCc2c[nH]c3ccccc23)[C@H](OCc2ccccc2)[C@@H](OCc2ccccc2)[C@@H]1OCc1ccccc1

IC50 [2]: 5900 nM
Structure (SMILES): CO[C@@H]1O[C@H](COCCCCCN)[C@@H](OCc2ccccc2)[C@H](OCc2ccccc2)[C@H]1OCc1ccccc1

IC50 [7]: Not Active
Structure (SMILES): Fc1ccc(OC[C@H]2O[C@@H](OCCc3c[nH]c4ccccc34)[C@H](OCc3ccc4ccccc4c3)[C@@H](OCc3ccccc3)[C@@H]2OCc2ccccc2)cc1

IC50 [2]: 7000 nM
Structure (SMILES): NCCCCCCOC[C@H]1O[C@@H](OCCc2c[nH]c3ccccc23)[C@H](OCc2ccccc2)C[C@@H]1OCc1ccccc1

IC50 [8]: 65 nM
Structure (SMILES): C[C@@H](O)[C@@H]1NC(=O)[C@H](Cc2ccc(F)cc2)NC(=O)[C@@H](Cc2c[nH]c3ccccc23)NC(=O)[C@H](Cc2ccc3ccccc3c2)NC(=O)[C@@H]2CCCN2C(=O)[C@H](Cc2ccccc2)NC1=O

IC50 [2]: 5100 nM
Structure (SMILES): OCCCCCCNC[C@H]1O[C@@H](OCCc2c[nH]c3ccccc23)[C@H](OCc2ccccc2)C[C@@H]1OCc1ccccc1

IC50 [7]: Not Active
Structure (SMILES): CC(=O)NCCCCCOC[C@H]1O[C@@H](OCCc2c[nH]c3ccccc23)[C@H](OCc2ccc3ccccc3c2)[C@@H](OCc2ccccc2)[C@@H]1OCc1ccccc1

IC50 [2]: 22000 nM
Structure (SMILES): NCCCCCOC[C@H]1O[C@@H](CCc2c[nH]c3ccccc23)[C@H](OCc2ccccc2)[C@@H](OCc2ccccc2)[C@@H]1OCc1ccccc1

IC50 [2]: 5600 nM
Structure (SMILES): CO[C@@H]1O[C@H](COCCCCCN)[C@@H](OCc2ccccc2)[C@H](OCc2c[nH]cn2)[C@H]1OCc1ccccc1

Ki [9]: Not Active
Structure (SMILES): NCCCCCOC[C@@H]1O[C@H](OCCc2c[nH]c3ccccc23)[C@H](OCc2c[nH]cn2)[C@H](OCc2ccccc2)[C@H]1OCc1ccccc1

IC50 [8]: 209 nM
Structure (SMILES): CC(=O)NCCCCCOC[C@H]1O[C@@H](OCCc2c[nH]c3ccccc23)[C@H](OCc2ccc(F)cc2)[C@@H](OCc2ccccc2)[C@@H]1OCc1ccccc1

IC50 [2]: 8400 nM
Structure (SMILES): NCCCCCOC[C@H]1O[C@@H](OCCc2c[nH]c3ccccc23)[C@H](OCc2ccccc2)C[C@@H]1OCc1ccccc1

IC50 [7]: Not Active
Structure (SMILES): Fc1ccc(COC[C@H]2O[C@@H](OCCc3c[nH]c4ccccc34)[C@H](OCc3ccc4ccccc4c3)[C@@H](OCc3ccccc3)[C@@H]2OCc2ccccc2)cc1

IC50 [7]: Not Active
Structure (SMILES): Fc1ccc(CO[C@H]2[C@H](OCCc3c[nH]c4ccccc34)O[C@H](COCc3ccc4ccccc4c3)[C@@H](OCc3ccccc3)[C@@H]2OCc2ccccc2)cc1

IC50 [2]: 14000 nM
Structure (SMILES): OCCCCCNC[C@H]1O[C@@H](OCCc2c[nH]c3ccccc23)[C@H](OCc2ccccc2)[C@@H](OCc2ccccc2)[C@@H]1OCc1ccccc1

IC50 [2]: 4100 nM
Structure (SMILES): NCCCCCOC[C@H]1O[C@@H](OCCc2c[nH]c3ccccc23)[C@H](OCc2c[nH]cn2)C[C@@H]1OCc1ccccc1
